Source: PubChem BioAssay
Activity calls are given as the source filed them.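 How the source made its calls, unless noted: active means viability at or under a set limit in both replicates, limit being median viability minus 3 SD (cut at about 48% in these data, passing the limit was not always enough); inconclusive means at or under the limit in just one replicate; inactive means at or above the limit in both replicates.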

Experiments:
[1] = reducers of endogenous Her2 protein level, primary screen, SKBR3 breast tumor cells, AlphaScreen, ATP viability (AID 461;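 active means Her2 level under about 52% in both replicate screens, with viability over 70% of control, limit read from the data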;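 on Her2 level: lower value means less Her2 protein in the cells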;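 on viability: percent of carrier control wells set as 100% viability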); conditions: 18-24 h, measured here: SKBR3 viability, ATP luminescence, at 10 µM
[2] = molecular target: Receptor tyrosine-protein kinase erbB-2 (Homo sapiens) (UniProt P04626); assay: as above; conditions: 18-24 h, at 10 µM, stronger effect = lower value
[3] = SK-BR-3 cell growth inhibitors, pilot screen, 24 h, human (AID 572;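 active means viability at or below 10% of carrier control in both of two separate runs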;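 further: compound exposure lasted between 18 and 24 h rather than exactly 24 h; 100% = carrier-treated control wells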); conditions: SK-BR-3 viability, CellTiter-Glo luminescence, at 10 µM, stronger effect = lower value
[4] = HUVEC growth inhibition – cell-based, human, primary screen (AID 575;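 active means viability at or below 30% in both replicate assays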;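 further: 100% = median of untreated cell wells with 0.1% DMSO on each plate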); conditions: HUVEC proliferation, CellTiter-Glo luminescence, 72 h; at 10 µM; stronger effect = lower value
Method in brief: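 Test system – primary HUVEC, no more than 12 passages · Dosing – one dose, 10 µM final, 0.1% DMSO · Times – 72 h treatment at 37 °C · Measured by – ATP-based CellTiter-Glo luminescent read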

[5] = growth inhibitors of H69AR lung tumor, primary screen, human, duplicate replicates (AID 580); conditions: H69AR lung tumor cells viability, ATP luminescence, 72 h; at 10 µM; stronger effect = lower value;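 further: 100% = mean luminescence of untreated wells and 0% = no signal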
[6] = reversal of MRP1-mediated doxorubicin resistance, pilot screen, H69AR cells, doxorubicin co-treatment (AID 601;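 active means viability loss from added drug above about 55%, and viability with drug at most 40%, in both replicates, limit read from the data, passing the limit was not always enough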); conditions: CellTiter-Glo, 72 h, at 10 µM; for differential viability (reversal): stronger effect = higher value
[7] = 384-well plate pilot, post-Golgi transport modulator project, inhibition of yeast transport mutant growth (AID 636; in the data active means inhibition above about 31%); conditions: absorbance 615 nm, about 18 h, stronger effect = higher value
[8] = growth suppression of yeast trafficking mutant, preliminary HTS, modulators of trafficking downstream of Golgi apparatus project, 1536-format plate, OD 615 nm (AID 637; in the data active means inhibition above about 30%); conditions: yeast transport mutant growth, absorbance 615 nm, 18 h; stronger effect = higher value
[9] = H69AR cells + 2 uM doxorubicin, measured here: viability with 2 uM doxorubicin, stronger effect = lower value
[10] = H69AR cells, compound alone cytotoxicity

Receptor tyrosine-protein kinase erbB-2 (Homo sapiens), sequence (P04626 whole entry, looked up): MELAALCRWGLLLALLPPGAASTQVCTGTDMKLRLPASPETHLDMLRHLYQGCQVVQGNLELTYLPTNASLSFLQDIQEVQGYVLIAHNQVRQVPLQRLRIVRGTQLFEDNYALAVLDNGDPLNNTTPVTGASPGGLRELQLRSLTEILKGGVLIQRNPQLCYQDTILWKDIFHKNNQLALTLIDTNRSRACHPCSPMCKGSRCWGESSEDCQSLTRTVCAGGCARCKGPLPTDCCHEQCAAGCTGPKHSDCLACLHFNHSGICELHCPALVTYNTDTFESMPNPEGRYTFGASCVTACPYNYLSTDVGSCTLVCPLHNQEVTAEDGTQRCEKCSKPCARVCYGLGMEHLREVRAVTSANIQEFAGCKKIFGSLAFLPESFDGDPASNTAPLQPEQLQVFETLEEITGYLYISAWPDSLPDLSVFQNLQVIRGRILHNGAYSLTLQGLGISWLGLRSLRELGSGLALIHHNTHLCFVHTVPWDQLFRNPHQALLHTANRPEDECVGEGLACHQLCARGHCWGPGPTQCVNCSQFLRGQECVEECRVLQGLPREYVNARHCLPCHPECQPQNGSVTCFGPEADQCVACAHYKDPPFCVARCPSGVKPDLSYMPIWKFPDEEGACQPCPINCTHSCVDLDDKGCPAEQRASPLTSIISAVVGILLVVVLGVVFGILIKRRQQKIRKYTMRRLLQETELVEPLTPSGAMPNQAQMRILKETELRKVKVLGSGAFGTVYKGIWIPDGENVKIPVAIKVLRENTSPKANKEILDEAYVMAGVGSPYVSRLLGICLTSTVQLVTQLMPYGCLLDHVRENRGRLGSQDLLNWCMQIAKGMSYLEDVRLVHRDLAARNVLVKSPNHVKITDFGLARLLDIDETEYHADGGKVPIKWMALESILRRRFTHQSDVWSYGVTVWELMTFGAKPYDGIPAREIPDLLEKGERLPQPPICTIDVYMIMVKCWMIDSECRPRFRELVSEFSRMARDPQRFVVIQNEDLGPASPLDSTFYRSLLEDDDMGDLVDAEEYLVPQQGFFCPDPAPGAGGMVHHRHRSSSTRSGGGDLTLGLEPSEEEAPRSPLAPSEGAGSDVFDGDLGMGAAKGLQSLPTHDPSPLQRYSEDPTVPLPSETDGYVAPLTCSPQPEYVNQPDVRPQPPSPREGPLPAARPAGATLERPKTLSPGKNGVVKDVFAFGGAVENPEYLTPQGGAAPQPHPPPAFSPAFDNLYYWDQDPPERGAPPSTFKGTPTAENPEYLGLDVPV

SMILES | viability [1] | Her2 level [2] | viability [3] | viability [4] | viability [5] | differential viability (reversal) ([6]; H69AR cells + 2 uM doxorubicin) | viability [6, 9] | viability [6, 10] | inhibition [7] | inhibition [8]
C=CCc1cc(OC)ccc1OCC(O)CN1CCN(c2ccc(OC)cc2)CC1 (stereo not given) | 82.5% | 78% (inactive) | 82.5% (inactive) | 89% (inactive) | 99.6% (inactive) | -4.29% (inactive) | 104% | 99.6% | 0.13% (inactive) | 8.57% (inactive)
Cc1ccc(S(=O)(=O)N(CCO)c2cc3c(s2)CCCC3)cc1 | 114% | 94.5% (inactive) | 114% (inactive) | 68.6% (inactive) | 81.9% (inactive) | -3.64% (inactive) | 85.6% | 81.9% | -5.32% (inactive) | -7.5% (inactive)
Cc1onc(-c2ccccc2)c1C(=O)Nc1ccnn1C1CCCCC1 | 99.5% | 97.5% (inactive) | 99.5% (inactive) | 91.3% (inactive) | 90.6% (inactive) | -4.68% (inactive) | 95.3% | 90.6% | -5.6% (inactive) | -2.95% (inactive)
COc1ccc(S(=O)(=O)N2CCCC(C(=O)N3CCCCCC3)C2)cc1 (stereo not given) | 102% | 80% (inactive) | 102% (inactive) | 100% (inactive) | 88.2% (inactive) | -3.65% (inactive) | 91.9% | 88.2% | -5% (inactive) | 2% (inactive)
O=S(=O)(NCc1cccnc1)c1cccc2nsnc12 | 98% | 83.5% (inactive) | 98% (inactive) | 89.6% (inactive) | 92.3% (inactive) | 6.5% (inactive) | 85.8% | 92.3% | -7.07% (inactive) | 6.56% (inactive)
C=CCc1cccc2cc(C(=O)NCc3cccnc3)c(=O)oc12 | 97.5% | 112% (inactive) | 97.5% (inactive) | 95% (inactive) | 95% (inactive) | 4.88% (inactive) | 90.1% | 95% | -0.52% (inactive) | -9.33% (inactive)
COC(=O)CNC(=O)c1c(C)cc(=O)oc1C | 89.5% | 104% (inactive) | 89.5% (inactive) | 90.3% (inactive) | 97.1% (inactive) | 5.65% (inactive) | 91.4% | 97.1% | -4.27% (inactive) | -8.55% (inactive)
N#CCc1c(C#N)c(N)nc(N2CCN(S(=O)(=O)c3ccccc3)CC2)c1C#N | 74% | 75.5% (inactive) | 74% (inactive) | 59% (inactive) | 77.6% (inactive) | -13.6% (inactive) | 91.2% | 77.6% | -4.46% (inactive) | 0.16% (inactive)
COCCSc1nnc(NC(=O)Cc2ccccc2OC)s1 | 106% | 76% (inactive) | 106% (inactive) | 91% (inactive) | 98.9% (inactive) | 7.86% (inactive) | 91% | 98.9% | -5.39% (inactive) | -1.67% (inactive)
O=C(NC1=NCCS1)NC12CC3CC(CC(C3)C1)C2 | 111% | 106% (inactive) | 111% (inactive) | 98.4% (inactive) | 93% (inactive) | 4.27% (inactive) | 88.7% | 93% | -4.53% (inactive) | 5.08% (inactive)
CCCCCCNC(=O)Cc1c(O)c2ccccc2[nH]c1=O | 105% | 90.5% (inactive) | 105% (inactive) | 114% (inactive) | 94.9% (inactive) | 14.7% (inactive) | 80.2% | 94.9% | -5.27% (inactive) | 7.67% (inactive)
CC(C(=O)NCc1cccnc1)N1C(=O)c2ccccc2C1=O (stereo not given) | 103% | 97% (inactive) | 103% (inactive) | 99.9% (inactive) | 93.7% (inactive) | -3.79% (inactive) | 97.5% | 93.7% | -3.03% (inactive) | -4.36% (inactive)
CCOc1ccc2ccccc2c1C(=O)N1CCN(c2ccccc2)CC1 | 95% | 83.5% (inactive) | 95% (inactive) | 47.3% (inactive) | 9.8% (active) | -57% (inactive) | 66.8% | 9.8% | -2.8% (inactive) | -10.6% (inactive)
Cc1nc2nc(SCC(=O)NCc3ccco3)nn2c(C)c1Cc1ccccc1 | 83% | 108% (inactive) | 83% (inactive) | 97.3% (inactive) | 75.2% (inactive) | -2% (inactive) | 77.2% | 75.2% | -5.27% (inactive) | -3% (inactive)
O=S(=O)(NCCc1csc(-c2ccccc2)n1)c1ccc2c(c1)OCCO2 | 103% | 76% (inactive) | 103% (inactive) | 101% (inactive) | 93.6% (inactive) | 4.63% (inactive) | 89% | 93.6% | -1.97% (inactive) | 4.59% (inactive)
Cc1cc(C(F)F)n2nc(C(=O)Nc3ccc(S(=O)(=O)N4CCCCCC4)cc3)nc2n1 | 74% | 73.5% (inactive) | 74% (inactive) | 83.4% (inactive) | 83.3% (inactive) | -1.62% (inactive) | 84.9% | 83.3% | -3.87% (inactive) | 22.9% (inactive)
Cc1nnc(SCCn2c(N3CC(C)CC(C)C3)nc3c2c(=O)n(C)c(=O)n3C)s1 (stereo not given) | 106% | 99.5% (inactive) | 106% (inactive) | 93.8% (inactive) | 95.9% (inactive) | -2.37% (inactive) | 98.2% | 95.9% | 0.26% (inactive) | 24.7% (inactive)
COc1ccc(NC(=O)CCc2nc(-c3ccccc3F)no2)cc1 | 115% | 99% (inactive) | 115% (inactive) | 91.9% (inactive) | 93.6% (inactive) | 4.53% (inactive) | 89.1% | 93.6% | -0.26% (inactive) | -0.66% (inactive)
CC(C)c1cc(C(=O)NCc2ccco2)no1 | 101% | 99.5% (inactive) | 101% (inactive) | 84.3% (inactive) | 80.4% (inactive) | 5.93% (inactive) | 74.5% | 80.4% | 0.13% (inactive) | -2.83% (inactive)
CC(=O)C1=C(O)C(=O)N(Cc2ccco2)C1c1ccc(F)cc1 (stereo not given) | 102% | 110% (inactive) | 102% (inactive) | 123% (inactive) | 109% (inactive) | 8.52% (inactive) | 100% | 109% | 1.07% (inactive) | -5% (inactive)
CSc1nc(=NC(C)=O)ss1 | 122% | 88.5% (inactive) | 122% (inactive) | 84.7% (inactive) | 71.8% (inactive) | -20% (inactive) | 91.8% | 71.8% | -6.8% (inactive) | -10% (inactive)
COc1ccccc1OCC(=O)Nc1cccc(-c2nc3ccccc3o2)c1 | 104% | 78.5% (inactive) | 104% (inactive) | 52.8% (inactive) | 65.1% (inactive) | -14.2% (inactive) | 79.3% | 65.1% | -0.13% (inactive) | 23% (inactive)
CC(NC(=O)c1ccco1)C(c1cccs1)N1CCN(c2ccc(F)cc2)CC1 (stereo not given) | 96% | 89% (inactive) | 96% (inactive) | 67.9% (inactive) | 86.2% (inactive) | -15.7% (inactive) | 102% | 86.2% | -4.13% (inactive) | 0.16% (inactive)
C[C@H](NC(=O)Nc1ccccc1F)C(=O)O | 100% | 96% (inactive) | 100% (inactive) | 101% (inactive) | 100% (inactive) | -14.3% (inactive) | 115% | 100% | -3.42% (inactive) | 4.43% (inactive)
CC(C)=CC(=O)Nc1ccc(Br)cc1 | 77.5% | 104% (inactive) | 77.5% (inactive) | 107% (inactive) | 98.2% (inactive) | 6.66% (inactive) | 91.5% | 98.2% | 1.45% (inactive) | -9.35% (inactive)
COc1ccc2c(c1)CCc1c(C(=O)N3CCCc4ccccc43)noc1-2 | 98% | 87% (inactive) | 98% (inactive) | 80.8% (inactive) | 81.1% (inactive) | 3% (inactive) | 78.1% | 81.1% | -6.05% (inactive) | -8.91% (inactive)
COCCNC(=O)C(c1ccncc1)N(C(=O)Cn1nnc2ccccc21)c1ccc(OC)cc1 (stereo not given) | 96% | 73.5% (inactive) | 96% (inactive) | 97.7% (inactive) | 104% (inactive) | 9.12% (inactive) | 95.1% | 104% | -7.03% (inactive) | 8.03% (inactive)
Cc1oc(-c2ccccc2F)nc1CS(=O)(=O)CC(=O)N1CCN(Cc2ccccc2)CC1 | 77.5% | 91.5% (inactive) | 77.5% (inactive) | 102% (inactive) | 90.2% (inactive) | -1.19% (inactive) | 91.4% | 90.2% | -3.07% (inactive) | -0.98% (inactive)
